Assay results of several laboratories.
Lines come from different studies, so protocols differ.
Target: Rho-associated protein kinase 1 (ROCK1, Homo sapiens, UniProt Q13464)

| Compound | read-out | technique | tested at | remaining binding |
| --- | --- | --- | --- | --- |
| COc1ccnn2ncc(-c3ccnc(N(C)C)n3)c12 | binding |  | 1 µM | 93% |
| C[C@H](c1ccc(F)cc1)N(Cc1cccc(C(=O)O)c1)C(=O)c1cnc2ccccc2c1 | cell-free assay | competition with immobilised ligand | 1 µM | 100% |
| O=C(NCC1CCOCC1)c1n[nH]cc1NC(=O)c1c(F)cccc1F | binding | competition with immobilised ligand | 1 µM | 83% |
| CC(C)CC(=O)N1CCc2nc(-c3ccc(Br)cc3)nc(N(C)Cc3ccccc3)c2C1 | cell-free assay | competition with immobilised ligand | 0.1 µM | 78% |
| CC1CCCN1c1nccc(-c2cnn3ncccc23)n1 (stereo not shown) | binding |  | 1 µM | 100% |
| Nc1ncc2c(n1)-c1c([nH]c3ccc(C#CC4CC4)cc13)CCCC2 | binding | competition with immobilised ligand | 1 µM | 100% |
| N#Cc1ccc(Nc2ccc3[nH]c(=O)[nH]c3c2)c(Cl)c1 | cell-free assay | competition with immobilised ligand | 1 µM | 100% |
| CN(C)c1nccc(-c2cnn3ncccc23)n1 | binding |  | 1 µM | 100% |
| Cc1cnc(Nc2ccc(C(=O)N3CCC(N4CCCC4)CC3)cc2)nc1-c1cc2ccccc2s1 | binding | competition with immobilised ligand | 1 µM | 7.7% |
| C[C@@H](c1ccc(-n2cnc3c(N)ncnc32)cc1)N1CCc2nn(C)c(Cc3ccccc3)c2C1=O | binding | competition with immobilised ligand | 0.1 µM | 85% |
| O=C(c1ccc(Nc2ncc(Cl)c(-c3cc4ccccc4s3)n2)cc1)N1CCC(N2CCCC2)CC1 | binding | competition with immobilised ligand | 1 µM | 4.5% |
| COc1ncc2cc3ccccc3nc2c1C#N | cell-free assay | competition with immobilised ligand | 5 µM | 84% |
| CCN1CCN(Cc2ccc(C(=O)Nc3ccc(C)c(Oc4ccc5c(c4)CC(=O)N5)c3)cc2C(F)(F)F)CC1 | binding | competition with immobilised ligand | 1 µM | 69% |
| COc1cnc(Nc2cccc(S(N)(=O)=O)c2)nc1N1CCN(c2ccccc2)C(=O)C1 | binding | competition with immobilised ligand | 1 µM | 43% |
| CS(=O)(=O)c1cc(C2(NC(=O)c3cncc4c3cnn4-c3ccc(F)cc3)CC2)ccn1 | cell-free assay | competition with immobilised ligand | 1 µM | 79% |
| N[C@@H]1CCN(c2nccc(-c3cnn4ncccc34)n2)C1 | binding |  | 1 µM | 94% |
| C[C@H](c1ccnc(Nc2nc3ccc(-c4cc(N(C)C)ncn4)cc3[nH]2)c1)N1CCN(C(=O)CC(F)(F)F)CC1 | cell-free assay | competition with immobilised ligand | 0.1 µM | 100% |
| CN(C)c1nccc(-c2cnc3ncccn23)n1 | binding |  | 1 µM | 74% |
| CCC(=N\O)/C(C)=C/c1ccc(F)cc1 | cell-free assay | competition with immobilised ligand | 1 µM | 100% |
| O=C(c1ccc(Nc2nccc(-c3cc4ccccc4s3)n2)cc1)N1CCC(N2CCCC2)CC1 | binding | competition with immobilised ligand | 1 µM | 7.4% |
| C[C@@H]1CCN(c2nccc(-c3cnn4ncccc34)n2)C1 | binding |  | 1 µM | 86% |
| Cc1c(C(=O)O)cc(-c2ccc(C3CCNCC3)cc2)c2ccc(-c3ccc(C(F)(F)F)cc3)cc12 | binding | competition with immobilised ligand | 1 µM | 100% |
